Data published in ChEMBL document CHEMBL1128446, “Pyrazinoic acid esters with broad spectrum in vitro antimycobacterial activity” (1995).
Values after ≈ are worked out from the molar mass of the structure shown.

Assays:
Type in all cases: functional
[1] = system: Mycobacterium tuberculosis; test: Minimum Inhibitory Concentration for PZA resistant forms against Mycobacterium tuberculosis ATCC 35828
Procedure, shortened: (§1)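 Broth macrodilution in tubes of modified Middlebrook 7H10 broth (agar and malachite green omitted) with 10% OADC and 0.05% Tween 80 at pH 5.8. Cultures were grown 3 days at 37 °C on a rotary shaker, then diluted with 7H10 broth to 1 Klett unit/mL. Stocks were made in water or DMSO and filter-sterilised; 2-fold serial dilutions were tested. Tubes shaken 7–10 days at 37 °C, with a drug-free control. MIC = lowest concentration (μg/mL) with no visible turbidity.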

[2] = system: Mycobacterium tuberculosis; test: Minimum Inhibitory Concentration against Mycobacterium tuberculosis ATCC 35828 PZA resistant form; procedure, shortened: as §1
[3] = system: Mycobacterium tuberculosis; test: Minimum Inhibitory Concentration against Mycobacterium tuberculosis ATCC 35828 for PZA resistant form; procedure, shortened: as §1

Structure (SMILES) | MIC [1] | MIC [2] | also measured
CCCCCCCCC(CC)OC(=O)c1cnc(Cl)cn1 (centres undefined) | 0.25 µg/mL (≈ 0.799 µM) | – | –
CCC(C)(CC)OC(=O)c1cnc(Cl)cn1 | 4 µg/mL (≈ 16.5 µM) | – | –
C=CCOC(=O)c1cnc(Cl)cn1 | – | 2 µg/mL (≈ 10.1 µM) | –
Cc1ccc(C(C)OC(=O)c2cnc(Cl)cn2)cc1 (centres undefined) | 2 µg/mL (≈ 7.23 µM) | – | –
CCCCCCOC(=O)c1cnc(F)cn1 | 8 µg/mL (≈ 35.4 µM) | – | –
CCCCCCC(C)OC(=O)c1cnc(Cl)cn1 (centres undefined) | – | 0.5 µg/mL (≈ 1.85 µM) | –
CCCCCC(C)(CCCC)OC(=O)c1cnc(Cl)cn1 (centres undefined) | 16 µg/mL (≈ 51.1 µM) | – | –
CCCCCCC(C)OC(=O)c1cnc(F)cn1 (centres undefined) | 4 µg/mL (≈ 15.7 µM) | – | –
COC(=O)c1cnccn1 | – | 64 µg/mL (≈ 463 µM) | –
O=C(Oc1c(Br)cc(Br)cc1Br)c1cnccn1 | – | 32 µg/mL (≈ 73.2 µM) | –
CCCCCCC(C)(CCCCC)OC(=O)c1cnc(Cl)cn1 (centres undefined) | 16 µg/mL (≈ 46.9 µM) | – | –
Cc1cc(C(C)(C)C)c(OC(=O)c2cnccn2)c(C(C)(C)C)c1 | – | 128 µg/mL (≈ 392 µM) | –
CCCCCCCCOC(=O)c1cnc(Cl)cn1 | – | < 0.03 µg/mL | –
O=C(OCc1ccccc1)c1cnccn1 | – | 2 µg/mL (≈ 9.34 µM) | –
O=C(OCc1ccc(Br)cc1)c1cnc(Cl)cn1 | > 16 µg/mL | – | –
CCCCCCC(C)(C)OC(=O)c1cnc(Cl)cn1 | 0.25 µg/mL (≈ 0.878 µM) | – | –
CCCCCCOC(=O)c1cnc(Cl)cn1 | – | 0.5 µg/mL (≈ 2.06 µM) | –
CCCCCCCCC(C)OC(=O)c1cnc(Cl)cn1 (centres undefined) | – | < 0.03 µg/mL | –
CC(OC(=O)c1cnc(Cl)cn1)c1ccc(Br)cc1 (centres undefined) | 16 µg/mL (≈ 46.8 µM) | – | –
CCCCCC(CC)OC(=O)c1cnc(Cl)cn1 (centres undefined) | – | – | MIC [3]: 1 µg/mL (≈ 3.69 µM)
O=C(OC(c1ccccc1)c1ccccc1)c1cnc(Cl)cn1 | 16 µg/mL (≈ 49.3 µM) | – | –
CCCCCCCCCOC(=O)c1cnc(Cl)cn1 | – | < 0.03 µg/mL | –
CCCCCCCC(OC(=O)c1cnc(Cl)cn1)C(C)(C)C (centres undefined) | 2 µg/mL (≈ 6.12 µM) | – | –

Structure (SMILES) | MIC [1] | MIC [2] | also measured
CC(C)COC(=O)c1cnc(Cl)cn1 | – | 2 µg/mL (≈ 9.32 µM) | –
CCCCCCCCCC(C)OC(=O)c1cnc(Cl)cn1 (centres undefined) | – | 1 µg/mL (≈ 3.2 µM) | –
CCCCCCCC(C)(CCCC)OC(=O)c1cnc(Cl)cn1 (centres undefined) | 16 µg/mL (≈ 46.9 µM) | – | –
Cc1cnc(C(=O)O)cn1 | – | > 64 µg/mL | –
CCCCCCCC(C)(CCCCC)OC(=O)c1cnc(Cl)cn1 (centres undefined) | 8 µg/mL (≈ 22.5 µM) | – | –
O=C(OCc1ccccc1)c1cnc(Cl)cn1 | – | 1 µg/mL (≈ 4.02 µM) | –
COC(=O)c1cnc(F)cn1 | 8 µg/mL (≈ 51.2 µM) | – | –
CCCCOC(=O)c1cnc(Cl)cn1 | – | 0.5 µg/mL (≈ 2.33 µM) | –
CCCCCCCCCOC(=O)c1cnc(C)cn1 | 2 µg/mL (≈ 7.57 µM) | – | –
O=C(OCCc1ccc(Cl)cc1)c1cnc(Cl)cn1 | 32 µg/mL (≈ 108 µM) | – | –
O=C(Oc1cccc2ccccc12)c1cnccn1 | – | 8 µg/mL (≈ 32 µM) | –
CCCCCCCCCCOC(=O)c1cnccn1 | – | 0.25 µg/mL (≈ 0.946 µM) | –
CCCCCCCCC(C)(C)OC(=O)c1cnc(Cl)cn1 | 0.25 µg/mL (≈ 0.799 µM) | – | –
CCCCCCCCCCCCCCCOC(=O)c1cnccn1 | – | 1 µg/mL (≈ 2.99 µM) | –
NC(=O)c1cnccn1 [PYRAZINAMIDE] | – | 2050 µg/mL (≈ 16600 µM) | –
CC(C)(C)OC(=O)c1cnc(Cl)cn1 | – | 0.5 µg/mL (≈ 2.33 µM) | –
O=C(OCCc1ccccc1)c1cnc(Cl)cn1 | 4 µg/mL (≈ 15.2 µM) | – | –
O=C(O)c1cnccn1 [PYRAZINOIC ACID] | – | 32 µg/mL (≈ 258 µM) | –
CCCCCOC(=O)c1cnc(Cl)cn1 | – | 0.12 µg/mL (≈ 0.525 µM) | –
CCCCCCC(C)(CCCC)OC(=O)c1cnc(Cl)cn1 (centres undefined) | 16 µg/mL (≈ 48.9 µM) | – | –
CC(C)(OC(=O)c1cnc(Cl)cn1)c1ccccc1 | > 16 µg/mL | – | –
CCCCCCCCC(C)(CCCC)OC(=O)c1cnc(Cl)cn1 (centres undefined) | 8 µg/mL (≈ 22.5 µM) | – | –
CCCCCCCCCCC(OC(=O)c1cnc(Cl)cn1)C(C)(C)C (centres undefined) | 16 µg/mL (≈ 43.4 µM) | – | –

Structure (SMILES) | MIC [1] | MIC [2] | also measured
O=C(O)c1cnc(Cl)cn1 | – | 64 µg/mL (≈ 404 µM) | –
CCCCCC(CC)OC(=O)c1cnc(C)cn1 (centres undefined) | – | 1 µg/mL (≈ 3.99 µM) | –
CCCCCCCCCCOC(=O)c1cnc(F)cn1 | 4 µg/mL (≈ 14.2 µM) | – | –
CCCCC(OC(=O)c1cnc(Cl)cn1)c1ccccc1 (centres undefined) | 8 µg/mL (≈ 26.2 µM) | – | –
CCCOC(=O)c1cnc(Cl)cn1 | – | 0.25 µg/mL (≈ 1.25 µM) | –
CCCCCCCOC(=O)c1cnc(C)cn1 | 1 µg/mL (≈ 4.23 µM) | – | –
O=C(Oc1ccc(F)cc1)c1cnccn1 | – | 16 µg/mL (≈ 73.3 µM) | –
CCCCCCCC(C)OC(=O)c1cnc(Cl)cn1 (centres undefined) | – | 2 µg/mL (≈ 7.02 µM) | –
COC(=O)c1cnc(Cl)cn1 | – | 16 µg/mL (≈ 92.7 µM) | –
CCCCCC(C)OC(=O)c1cnc(Cl)cn1 (centres undefined) | – | 0.06 µg/mL (≈ 0.234 µM) | –
COC(=O)c1cnc(C)cn1 | > 16 µg/mL | – | –
CCCCCCCCCC(C)(C)OC(=O)c1cnc(Cl)cn1 | 16 µg/mL (≈ 48.9 µM) | – | –
CCCCCCCCCCCC(C)OC(=O)c1cnc(Cl)cn1 (centres undefined) | – | 0.5 µg/mL (≈ 1.47 µM) | –
CCCCCCCOC(=O)c1cnc(Cl)cn1 | – | < 0.03 µg/mL | –
CCCCCCCC(OC(=O)c1cnc(Cl)cn1)C(C)C (centres undefined) | 2 µg/mL (≈ 6.39 µM) | – | –
CCCCCCC(C)(CCCCCC)OC(=O)c1cnc(Cl)cn1 | 0.5 µg/mL (≈ 1.41 µM) | – | –
CCCCCCCCCCCOC(=O)c1cnc(Cl)cn1 | – | 0.5 µg/mL (≈ 1.6 µM) | –
CCCCCC(C)(CCCCC)OC(=O)c1cnc(Cl)cn1 | 16 µg/mL (≈ 48.9 µM) | – | –
CCCOC(=O)c1cnc(C)cn1 | 1 µg/mL (≈ 5.55 µM) | – | –
CC(C)(C)C(OC(=O)c1cnc(Cl)cn1)c1ccccc1 (centres undefined) | 16 µg/mL (≈ 52.5 µM) | – | –
CC(C)COC(=O)c1cnccn1 | – | 64 µg/mL (≈ 355 µM) | –
CCOC(=O)c1cnc(Cl)cn1 | – | > 16 µg/mL | –
CCCCCCCCCCOC(=O)c1cnc(Cl)cn1 | – | 0.5 µg/mL (≈ 1.67 µM) | –
